Test results as given in ChEMBL document CHEMBL3352181, “Novel phenyl and pyridyl substituted derivatives of isoindolines: Synthesis, antitumor activity and DNA binding features” (Eur J Med Chem, 2014).
Calls of active or inactive are those of the source. No cut-off for these calls is given here.

Key:
[1] = test system: SW-620; assay: Induction of cell cycle arrest on human SW620 cells assessed as accumulation at subG1 phase at 20 uM after 48 hrs by propidium iodide staining based flow cytometry (reference value: 12.1 +/- 0.3%); format: functional; settings: in the assay text read “after 24 hrs” for “after 48 hrs”
Summary of the method: (§1)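 HepG2 or SW620 cells were seeded at 25000 per well. After 24 h they were treated, then harvested 24 or 48 h later. Attached cells were trypsinized, pooled with floating cells, PBS-washed and fixed in 70% ethanol. Cells were stained with PI 1 µg/mL plus RNase A 0.2 µg/mL, and 10 000 events were acquired by flow cytometry. Phase percentages come from DNA histograms, in duplicate, with ANOVA at p < 0.05.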

[2] = test system: SW-620; assay: Induction of cell cycle arrest on human SW620 cells assessed as accumulation at subG1 phase at 50 uM after 48 hrs by propidium iodide staining based flow cytometry (reference value: 12.1 +/- 0.3%); format: functional; settings: in the assay text read “after 24 hrs” for “after 48 hrs”; summary of the method: as §1
[3] = test system: SW-620; assay: Induction of cell cycle arrest on human SW620 cells assessed as accumulation at G1 phase at 20 uM after 48 hrs by propidium iodide staining based flow cytometry (reference value: 38.1 +/- 1.1%); format: functional; settings: in the assay text read “after 24 hrs” for “after 48 hrs”; summary of the method: as §1
[4] = test system: SW-620; assay: Induction of cell cycle arrest on human SW620 cells assessed as accumulation at G1 phase at 50 uM after 48 hrs by propidium iodide staining based flow cytometry (reference value: 38.1 +/- 1.1%); format: functional; settings: in the assay text read “after 24 hrs” for “after 48 hrs”; summary of the method: as §1
[5] = test system: SW-620; assay: Induction of cell cycle arrest on human SW620 cells assessed as accumulation at S phase at 20 uM after 48 hrs by propidium iodide staining based flow cytometry (reference value: 39.4 +/- 0.2%); format: functional; settings: in the assay text read “after 24 hrs” for “after 48 hrs”; summary of the method: as §1
[6] = test system: SW-620; assay: Induction of cell cycle arrest on human SW620 cells assessed as accumulation at S phase at 50 uM after 48 hrs by propidium iodide staining based flow cytometry (reference value: 39.4 +/- 0.2%); format: functional; settings: in the assay text read “after 24 hrs” for “after 48 hrs”; summary of the method: as §1
[7] = test system: SW-620; assay: Induction of cell cycle arrest on human SW620 cells assessed as accumulation at G2/M phase at 20 uM after 48 hrs by propidium iodide staining based flow cytometry (reference value: 22.5 +/- 0.9%); format: functional; settings: in the assay text read “after 24 hrs” for “after 48 hrs”; summary of the method: as §1
[8] = test system: SW-620; assay: Induction of cell cycle arrest on human SW620 cells assessed as accumulation at G2/M phase at 50 uM after 48 hrs by propidium iodide staining based flow cytometry (reference value: 22.5 +/- 0.9%); format: functional; settings: in the assay text read “after 24 hrs” for “after 48 hrs”; summary of the method: as §1
[9] = test system: SW-620; assay: Induction of apoptosis in human SW620 cells assessed as enlarged cells level at 50 uM after 24 hrs by Annexin V-Fluos staining based fluorescent microscopy; format: functional, cell-based
Summary of the method: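 Cells seeded on chamber slides at 4000 per well and treated 24 h (HepG2 at 25 or 50 µM; SW620 at 50 µM). Incubated 15 min with Annexin V-Fluos reagent plus propidium iodide, washed in PBS, and examined by fluorescence microscopy for morphology and labelling.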

[10] = test system: Calf thymus DNA; assay: Binding affinity to calf thymus DNA assessed as change in melting temperature at drug/ base pair ratio of 0.25 by spectrophotometry; format: nucleic-acid assay; settings: Bos taurus
Summary of the method: (§2)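 CT-DNA absorbance followed at 260 nm from 20 to 100 °C, rising 1 °C per min, in BPE buffer, with or without compound at drug/base-pair ratio 0.25 or 0.5. Tm taken as midpoint of the hyperchromic transition from first-derivative plots. ΔTm is Tm with compound minus Tm of DNA alone.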

[11] = test system: Calf thymus DNA; assay: Binding affinity to calf thymus DNA assessed as change in melting temperature at drug/ base pair ratio of 0.5 by spectrophotometry; format: nucleic-acid assay; settings: Bos taurus; summary of the method: as §2
[12] = test system: Calf thymus DNA; assay: Binding affinity to calf thymus DNA at 50 uM circular dichroism spectroscopy; format: nucleic-acid assay; settings: Bos taurus
Summary of the method: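 CD spectra recorded from 480 to 230 nm, 10 mm path, 20 °C, in BPE buffer. CT-DNA (50 µM) incubated with compound rising from 1 to 60 µM or to 80 µM. Compound without DNA served as the control for intrinsic CD.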

[13] = target: T1, DNA topoisomerase 1 (Homo sapiens) (UniProt P11387); assay: Inhibition of human topoisomerase 1 assessed as topoisomerase poison activity by measuring generation of open circular DNA using supercoiled pUC19 DNA at 5 to 50 uM by agarose gel electrophoresis
T1 sequence (whole entry): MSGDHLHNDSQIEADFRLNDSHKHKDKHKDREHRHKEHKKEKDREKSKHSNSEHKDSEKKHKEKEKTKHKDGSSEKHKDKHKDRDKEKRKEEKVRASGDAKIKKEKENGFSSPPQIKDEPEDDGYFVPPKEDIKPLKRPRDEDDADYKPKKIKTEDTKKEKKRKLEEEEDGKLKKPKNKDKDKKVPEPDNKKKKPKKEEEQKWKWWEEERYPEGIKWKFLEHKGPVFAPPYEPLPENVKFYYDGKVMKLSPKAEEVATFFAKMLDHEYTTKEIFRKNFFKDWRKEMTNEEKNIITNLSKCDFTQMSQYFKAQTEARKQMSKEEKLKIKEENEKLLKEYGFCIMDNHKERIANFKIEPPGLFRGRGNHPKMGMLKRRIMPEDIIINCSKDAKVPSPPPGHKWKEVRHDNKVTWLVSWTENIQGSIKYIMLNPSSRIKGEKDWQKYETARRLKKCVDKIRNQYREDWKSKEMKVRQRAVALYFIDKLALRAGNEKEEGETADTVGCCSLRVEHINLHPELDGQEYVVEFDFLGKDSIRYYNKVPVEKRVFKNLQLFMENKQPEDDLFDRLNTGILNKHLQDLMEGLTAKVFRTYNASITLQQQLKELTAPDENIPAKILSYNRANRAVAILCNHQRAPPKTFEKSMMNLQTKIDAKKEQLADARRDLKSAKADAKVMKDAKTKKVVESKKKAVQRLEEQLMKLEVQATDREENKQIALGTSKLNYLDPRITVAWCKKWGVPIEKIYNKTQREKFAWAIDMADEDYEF
Summary of the method: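 Supercoiled pUC19 plasmid was incubated with human topoisomerase I and graded compound concentrations. Reactions were stopped with SDS and proteinase K. DNA forms were resolved on 1% agarose in TBE (2 h, 120 V), post-stained with ethidium bromide and photographed under UV. Poisoning was read as appearance of nicked DNA, with camptothecin as the positive control.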

[14] = test system: Nucleic Acid; assay: Induction of DNA intercalation in supercoiled pUC19 DNA in presence of human topoisomerase 1 assessed as effect on topoisomerase 1-mediated DNA relaxation at 5 to 50 uM by agarose gel electrophoresis; format: nucleic-acid assay; settings: Escherichia coli
Summary of the method: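 Supercoiled pUC19 incubated with human topoisomerase I and graded compound concentrations. Stopped with SDS/proteinase K. DNA forms resolved on 1% agarose in TBE, 2 h at 120 V, stained post-run with ethidium bromide and viewed under UV. Camptothecin was the topo I poison control.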

[15] = test system: MCF7; assay: Antiproliferative activity against human MCF7 cells assessed as inhibition of cell proliferation after 72 hrs by MTT assay; format: functional, cell-based
Summary of the method: (§3)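 Cells grown as monolayers in DMEM with 10% FBS, 2 mM L-glutamine, penicillin/streptomycin, 37 °C, 5% CO2. Seeded at 5000/well on day 0. Compounds added after 24 h as five serial dilutions (0,01 to 100 µM), DMSO ≤0.1%, then 72 h. MTT read-out converted to percentage growth. IC50 by linear regression; quadruplicates in three experiments.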

[16] = (§4) Antiproliferative activity against human SW620 cells assessed as inhibition of cell proliferation after 72 hrs by MTT assay; format: functional, cell-based, SW-620; settings: Homo sapiens, SW-620, 72 h; summary of the method: as §3
[17] = test system: SW-620; assay: as §4; format: functional, cell-based; summary of the method: as §3
[18] = test system: HepG2; assay: Antiproliferative activity against human HepG2 cells assessed as inhibition of cell proliferation after 72 hrs by MTT assay; format: functional, cell-based; summary of the method: as §3
[19] = test system: BJ; assay: Antiproliferative activity against human BJ cells assessed as inhibition of cell proliferation after 72 hrs by MTT assay; format: cell-based; settings: 72 h; summary of the method: as §3
[20] = test system: HeLa; assay: Antiproliferative activity against human HeLa cells assessed as inhibition of cell proliferation after 72 hrs by MTT assay; format: functional, cell-based; summary of the method: as §3

In the case of `Cl.c1ccc2c(c1)CN(c1ccc(C3=NCCN3)nc1)/C2=N/c1ccc(C2=NCCN2)nc1`, the Activity [1] is reported as 7.5%, the Activity [2] is reported as 7.8% and the Activity [3] is reported as 19.6%. The Activity [4] was 22.1%, the Activity [5] was 40.4% and the Activity [6] was 36.2%. For the same compound, the Activity [7] was 40%, the Activity [8] was 41.7% and the Activity [9] was “Active”. The ΔTm [10] was 12.2 °C, the ΔTm [11] was 17.3 °C and the Activity [12] was “Active”. The inhibition [13] was “inactive”, the Activity [14] was “Active” and the inhibition [15] was “Dose-dependent effect”. The IC50 ([15]; Homo sapiens, MCF7, 72 h) was 3.76 µM, the IC50 [16] was 5.26 µM and the inhibition [17] was “Dose-dependent effect”. The inhibition [18] was “Dose-dependent effect”, the IC50 ([18]; HepG2, 72 h) was 20.5 µM and the IC50 ([19]; Homo sapiens, BJ) was 4.26 µM. For the same compound, the “inhibition (INH)” value ([19]; human, bj) was “Dose-dependent effect”, the inhibition [20] was “Dose-dependent effect” and the IC50 ([20]; Homo sapiens, HeLa, 72 h) was 6.25 µM.
